Calls of active or inactive are those of the source. The calls are words filed in the database; no cut-off is given here.
Key:
[1] = Selectivity index, ratio of IC50 for mouse J774 macrophages to IC50 for Trypanosoma cruzi Tulahuen 2 epimastigotes
Trypanosoma cruzi [2] = assay: Antitrypanosomal activity against Trypanosoma cruzi Tulahuen 2 epimastigotes assessed as parasite growth inhibition after 5 days; format: functional, organism-based
Method in brief: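 Tulahuen 2 epimastigotes grown at 28 °C in BHI-tryptose with 5% foetal calf serum. Late-log cells seeded at 3×10⁶/mL in 24-well plates with compound from DMSO stock (final DMSO ≤0.8%; control 0.8% DMSO). A610 read at day 0 and day 5. Growth inhibition calculated from the corrected absorbance ratio to control; IC50 is the concentration giving 50% of the control ratio.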

J774 = assay: Cytotoxicity against mouse J774 macrophages after 48 hrs by MTT assay; format: cell-based
Method in brief: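 Exposed to compounds (1.0–400.0) for 48 h, washed with PBS, then MTT 0.4 mg/mL for 3 h. Formazan dissolved in DMSO, OD595 read. Triplicate per concentration, six growth controls. % cytotoxicity calculated against blanks.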

Trypanosoma cruzi [3] = assay: Induction of free radical production Trypanosoma cruzi microsomal fraction at 1 mM using DMPO and FXN spin trapping by ESR spectroscopic analysis; format: functional; conditions: Microsome
Method in brief: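 T. cruzi microsomal fraction at 4 mg protein/mL, in 20 mM phosphate buffer pH 7.4 with 1 mM NADPH, 1 mM EDTA and 100 mM DMPO or FXN spin trap. Compound added at 1 mM final, dissolved in spectroscopy-grade DMF. Radical adducts detected by ESR.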

[4] = biological target: Cruzipain (Trypanosoma cruzi) (UniProt P25779); assay: Inhibition of Trypanosoma cruzi cruzipain at 50 uM
Sequence of Cruzipain (Trypanosoma cruzi) (P25779 123-467 limits assumed): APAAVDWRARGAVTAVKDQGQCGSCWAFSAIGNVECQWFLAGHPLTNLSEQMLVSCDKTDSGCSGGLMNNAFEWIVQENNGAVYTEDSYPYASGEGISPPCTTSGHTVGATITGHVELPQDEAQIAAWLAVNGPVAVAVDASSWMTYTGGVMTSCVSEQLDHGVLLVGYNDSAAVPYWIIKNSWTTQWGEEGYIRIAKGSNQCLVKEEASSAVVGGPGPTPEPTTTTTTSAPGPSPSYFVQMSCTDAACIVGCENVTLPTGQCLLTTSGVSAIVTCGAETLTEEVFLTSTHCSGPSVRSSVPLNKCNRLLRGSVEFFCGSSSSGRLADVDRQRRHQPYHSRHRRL

[5] = biological target: Cruzipain (Trypanosoma cruzi) (UniProt P25779); assay: Inhibition of Trypanosoma cruzi cruzipain at 100 uM
Trypanosoma cruzi [6] = assay: Antitrypanosomal activity against Trypanosoma cruzi CL Brener epimastigotes assessed as parasite viability after 5 days by MTT assay; format: functional, organism-based; conditions: 120 h
Method in brief: (§1)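 Promastigotes (L. braziliensis, L. pifanoi) grown at 28 °C in axenic RPMI with 5% FBS. T. cruzi CL Brener epimastigotes grown in BHI-tryptose with 5% foetal serum. 24-well plates, 1 mL/well, seeded from exponential-phase culture. Compounds in DMSO, added at several concentrations (0.5–50.0) and kept 5 days. Then MTT 0.4 mg/mL for 3 h at 37 °C. Formazan dissolved in DMSO, OD595 read. Triplicate per concentration, six growth controls. Cytotoxicity % calculated against growth and medium blanks, IC50 derived.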

[7] = biological target: Cruzipain (Trypanosoma cruzi) (UniProt P25779); assay: Inhibition of Trypanosoma cruzi cruzipain at 25 uM
Leishmania braziliensis [8] = assay: Inhibition of Leishmania braziliensis MHOM/BR/00/LTB300 promastigotes mitochondrial dehydrogenase at 20 uM by MTT assay relative to control; conditions: TDE = time-dependent effect
Method in brief: (§2)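 10⁶ parasites/well (T. cruzi Tulahuen 2 or Y epimastigotes, or L. braziliensis LTB300 promastigotes) in 500 µL medium with 20 µM compound, at 28 °C for up to 240 min; untreated duplicate wells served as time-matched controls. MTT (5 mg/mL stock in PBS) added for 2 h, stopped with acidic isopropanol, A570 read. Activity expressed as % of untreated parasites.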

Trypanosoma cruzi [9] = assay: Inhibition of Trypanosoma cruzi Y mitochondrial dehydrogenase at 20 uM after 120 mins by MTT assay relative to control
Method in brief: as §2

Trypanosoma cruzi [10] = assay: Inhibition of Trypanosoma cruzi Tulahuen 2 mitochondrial dehydrogenase at 20 uM after 120 mins by MTT assay relative to control
Method in brief: as §2

Leishmania braziliensis [11] = assay: Antileishmanial activity against Leishmania braziliensis MHOM/BR/00/LTB300 promastigotes assessed as parasite viability after 5 days by MTT assay; format: functional, organism-based; conditions: MHOM/BR/00/LTB300, 120 h
Method in brief: as §1

Trypanosoma cruzi [12] = assay: Antitrypanosomal activity against Trypanosoma cruzi epimastigotes; format: functional, organism-based
Leishmania pifanoi [13] = assay: Antileishmanial activity against Leishmania pifanoi MHOM/VE/57/LV135 promastigotes assessed as parasite viability after 5 days by MTT assay; format: functional, organism-based; conditions: MHOM/VE/57/LV135, 120 h
Method in brief: as §1

Leishmania pifanoi [14] = assay: Antileishmanial activity against Leishmania pifanoi MHOM/VE/57/LV135 promastigotes assessed as parasite viability at 5 uM after 5 days by MTT assay; format: functional; conditions: MHOM/VE/57/LV135, 120 h, read-out: GI
Method in brief: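 L. pifanoi LV135 promastigotes grown at 28 °C in axenic RPMI with 5% FBS. Tested at a single concentration of 5.0 over 5 days. MTT 0.4 mg/mL for 3 h at 37 °C, formazan dissolved in DMSO, OD595 read. Percent growth inhibition reported versus untreated growth controls, with medium blanks subtracted.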

Leishmania braziliensis [15] = assay: Ratio of compound IC50 to Miltefosine IC50 for Leishmania braziliensis MHOM/BR/00/LTB300 promastigotes; format: functional
[16] = Trypanosoma cruzi, Tulahuen 2, 120 h

Row | Compound | IC50 (Trypanosoma cruzi [2]; [16]) [µM] | IC50 (Trypanosoma cruzi [6]) [µM] | Selectivity Index [1] | IC50 (J774; Mus musculus, J774, 48 h) [µM] | also measured
1 | O=C(/C=C/c1ccc2nonc2c1)c1ccc([N+](=O)[O-])cc1 | > 100 | – | <1.3 | 131 | –
2 | [O-][n+]1onc2ccc(/C=C/[S+]([O-])c3ccccc3)cc21 (stereo in doubt; 24) | – | – | >10 | – | IC50 (J774; j774): > 400 µM
3 | O=S(=O)(/C=C/c1ccc2no[n+]([O-])c2c1)c1ccccc1 (stereo in doubt; 4E) [listing 1 of 2 here] | – | – | – | – | Activity (Leishmania braziliensis [8]): tde; inhibition (Trypanosoma cruzi [9]): 25%
4 | O=S(=O)(C=Cc1ccc2no[n+]([O-])c2c1)c1ccc(F)cc1 | – | – | – | – | inhibition (Trypanosoma cruzi [10]): 17.6%
5 | O=S(=O)(/C=C\c1ccc2no[n+]([O-])c2c1)c1ccccc1 | – | – | 10 | 11 | IC50 (Leishmania braziliensis [11]): 10.8 µM; IC50 (Trypanosoma cruzi [12]): 1.1 µM
6 | [O-][n+]1onc2ccc(/C=C\[S+]([O-])c3ccc(Cl)cc3)cc21 (stereo unspecified) | 2.7 | 4.7 | 6.3 | 10 | –
7 | [O-][n+]1onc2ccc(/C=C/Sc3ccccc3)cc21 | – | – | – | – | IC50 (Leishmania braziliensis [11]): 1.5 µM; IC50 (Trypanosoma cruzi [12]): 2.6 µM; IC50 (Leishmania pifanoi [13]): 4.3 µM
8 | [O-][n+]1onc2ccc(/C=C/c3ccccc3)cc21 | – | – | – | – | IC50 (Trypanosoma cruzi [12]): 10.7 µM
9 | [O-][n+]1onc2ccc(/C=C\Sc3ccc(F)cc3)cc21 | 12 | 5.9 | – | – | IC50 (Leishmania braziliensis [11]): 1.7 µM; Activity (Trypanosoma cruzi [3]): Active; IC50 (Leishmania pifanoi [13]): 4.5 µM
10 | [O-][n+]1onc2ccc(/C=C/[S+]([O-])c3ccccc3)cc21 (stereo in doubt; 3E) | – | – | 11.5 | – | IC50 (Leishmania braziliensis [11]): 31.5 µM; IC50 (J774; j774): 30 µM; IC50 (Trypanosoma cruzi [12]): 2.6 µM
11 | [O-][n+]1onc2ccc(/C=C/[S+]([O-])c3ccc(F)cc3)cc21 (stereo unspecified) | 4.5 | 6.2 | – | – | –
12 | CCCCCCCCCCCCCCCCOP(=O)([O-])OCC[N+](C)(C)C [MILTEFOSINE] | – | – | – | – | IC50 (Leishmania braziliensis [11]): 9 µM; inhibition of growth at 5 µM (Leishmania pifanoi [14]): 85.5%
13 | [O-][n+]1onc2ccc(/C=C\Sc3ccc(Cl)cc3)cc21 | 4.2 | 2.8 | – | – | –
14 | O=S(=O)(C=Cc1ccc2no[n+]([O-])c2c1)c1ccc(Cl)cc1 | – | – | – | – | inhibition (Trypanosoma cruzi [10]): 4%
15 | COc1ccc(C(=O)/C=C/c2ccc3no[n+]([O-])c3c2)cc1 (stereo in doubt; 11) | – | – | 7.6 | – | IC50 (Trypanosoma cruzi [2]): 4.1 µM; IC50 (J774; j774): 31 µM; inhibition [5]: 13%
16 | O=C(/C=C/c1ccc2nonc2c1)c1ccc(Cl)cc1 | > 100 | – | <2.5 | 251 | –
17 | O=S(=O)(/C=C/c1ccc2no[n+]([O-])c2c1)c1ccccc1 (stereo in doubt; 4E) [listing 2 of 2 here] | – | – | 10 | – | IC50 (Leishmania braziliensis [11]): 21.5 µM; IC50 (J774; j774): 16 µM; IC50 (Trypanosoma cruzi [12]): 1.6 µM
18 | O=S(=O)(/C=C/c1ccc2no[n+]([O-])c2c1)c1ccccc1 (stereo in doubt; 25) | – | – | 3.1 | – | IC50 (J774; j774): 78 µM
19 | [O-][n+]1onc2ccc(/C=C\[S+]([O-])c3ccccc3)cc21 (stereo unspecified) | – | – | 20 | 14 | IC50 (Leishmania braziliensis [11]): 4.6 µM; Activity (Leishmania braziliensis [8]): tde; IC50 (Trypanosoma cruzi [12]): 0.7 µM; inhibition (Trypanosoma cruzi [9]): 25%
20 | C=CS(=O)(=O)Cc1ccc2no[n+]([O-])c2c1 | – | – | – | – | IC50 (Leishmania braziliensis [11]): 16.8 µM; Activity (Leishmania braziliensis [8]): tde; IC50 (Trypanosoma cruzi [12]): 14.6 µM; inhibition (Trypanosoma cruzi [10]): 58.5%
21 | [O-][n+]1onc2ccc(/C=C\Sc3ccccc3)cc21 | – | – | – | – | IC50 (Leishmania braziliensis [11]): 0.9 µM; Ratio IC50 (Leishmania braziliensis [15]): 10; inhibition [4]: 22%; inhibition [5]: 30%; IC50 (Trypanosoma cruzi [12]): 3.8 µM; IC50 (Leishmania pifanoi [13]): 4.5 µM; inhibition [7]: 11%
22 | O=C(/C=C/c1ccc2nonc2c1)c1ccccc1 | 97 | – | 1.1 | 102 | –
23 | [O-][n+]1onc2ccc(/C=C/Sc3ccc(F)cc3)cc21 | 5 | 5.5 | 7 | 35 | IC50 (Leishmania braziliensis [11]): 4.3 µM; Activity (Trypanosoma cruzi [3]): Active; IC50 (Leishmania pifanoi [13]): 4.3 µM
24 | [O-][n+]1onc2ccc(/C=C/Sc3ccc(Cl)cc3)cc21 | 1.9 | 1 | – | – | IC50 (Leishmania braziliensis [11]): 0.9 µM; Ratio IC50 (Leishmania braziliensis [15]): 10; IC50 (Leishmania pifanoi [13]): 4.6 µM
25 | [O-][n+]1onc2ccc(C=CSc3ccccc3)cc21 | – | – | 10 | 30 | inhibition (Trypanosoma cruzi [10]): 14.5%
26 | O=C(/C=C/c1ccc2no[n+]([O-])c2c1)c1ccccc1 | 5 | – | 9.4 | 47 | inhibition [4]: 0%; inhibition [5]: 0%; inhibition (Trypanosoma cruzi [10]): 21.8%; inhibition [7]: 0%
27 | [O-][n+]1onc2ccc(/C=C\c3ccccc3)cc21 | – | – | – | – | IC50 (Trypanosoma cruzi [12]): 7 µM

Further lines, with some results ahead:

Row | IC50 (Trypanosoma cruzi [2]; [16]) [µM] | IC50 (Trypanosoma cruzi [6]) [µM] | Compound | Selectivity Index [1] | IC50 (J774; Mus musculus, J774, 48 h) [µM] | also measured
28 | 2.7 | 2.9 | O=S(=O)(/C=C\c1ccc2no[n+]([O-])c2c1)c1ccc(F)cc1 | – | – | Activity (Trypanosoma cruzi [3]): Active; inhibition [4]: 0%; inhibition [5]: 0%; inhibition [7]: 0%
29 | 7.5 | 6.3 | O=S(=O)(/C=C/c1ccc2no[n+]([O-])c2c1)c1ccc(F)cc1 | – | – | Activity (Trypanosoma cruzi [3]): Active
30 | 25 | – | O=C(/C=C/c1ccc2no[n+]([O-])c2c1)c1ccc(Cl)cc1 | 1.1 | 28 | –
31 | 1.3 | 2.3 | O=S(=O)(/C=C\c1ccc2no[n+]([O-])c2c1)c1ccc(Cl)cc1 | – | – | –
32 | 3.6 | 5.1 | Cc1ccc(S(=O)(=O)/C=C\c2ccc3no[n+]([O-])c3c2)cc1 | – | – | –
33 | 4.3 | 9.6 | Cc1ccc(S(=O)(=O)/C=C/c2ccc3no[n+]([O-])c3c2)cc1 | 1.1 | 8 | –
34 | 5.5 | 6.7 | [O-][n+]1onc2ccc(/C=C/[S+]([O-])c3ccc(Cl)cc3)cc21 (stereo unspecified) | 4 | 18 | –
35 | 4.2 | 4.1 | Cc1ccc(S/C=C\c2ccc3no[n+]([O-])c3c2)cc1 | – | – | –
36 | 6.7 | 8.4 | Cc1ccc([S+]([O-])/C=C\c2ccc3no[n+]([O-])c3c2)cc1 (stereo unspecified) | – | – | –
37 | 1.6 | 3.2 | [O-][n+]1onc2ccc(/C=C\[S+]([O-])c3ccc(F)cc3)cc21 (stereo unspecified) | – | – | –
38 | 2.4 | – | O=C(/C=C/c1ccc2no[n+]([O-])c2c1)c1ccc([N+](=O)[O-])cc1 | 13.3 | 32 | –
39 | 4.6 | 6 | Cc1ccc([S+]([O-])/C=C/c2ccc3no[n+]([O-])c3c2)cc1 (stereo unspecified) | – | – | –
40 | 4.8 | 4.8 | O=S(=O)(/C=C/c1ccc2no[n+]([O-])c2c1)c1ccc(Cl)cc1 | – | – | –
41 | 1.9 | 4.7 | Cc1ccc(S/C=C/c2ccc3no[n+]([O-])c3c2)cc1 | – | – | –

— ChEMBL document CHEMBL1156117, “Anti-trypanosomatid benzofuroxans and deoxygenated analogues: synthesis using polymer-supported triphenylphosphine, biological evaluation and mechanism of action studies” (Eur J Med Chem, 2009)
